Screens as filed in PubChem BioAssay.
OX1R antag-1: antagonists of human orexin 1 receptor | O43613 | inhibition, % at 5 µM | 0.43% of 330,000 active | CHO/OX1R cells, Fluo-8 calcium fluorescence, orexin A | AID 434989;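 active = inhibition above its plate's threshold, mean inhibition of all tested compounds on the plate plus 3 SD, cut at about 37% in these data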
OX1R antag-2: antagonists of human orexin 1 receptor (OX1R); 1.8% of 330,000 active; OX1R-expressing cells, FRET antagonist read-out; O43613; inhibition, % at 6.6 µM; in the data active = inhibition mostly above about 38%, no sharp cut-off; inactive = mostly below about 40%
CHO parental Ca: counter-screen for OX1R antagonists: effect in parental CHO cells; inhibition, % at 5.6 µM; parental CHO-K1, ATP-induced calcium, Fluo-8 fluorescence; 0.63% of 330,000 active;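 active = inhibition above that plate's mean sample inhibition plus 3 SD, cut at about 26% in these data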
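test system = CHO parental line | reagent = ATP stimulus | measured by = intracellular calcium via Fluo-8 no-wash fluorescent dye | control set = ATP and no-ATP DMSO wells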
MPTP inh: inhibitors of mitochondrial permeability transition pore. isolated mouse mitochondria, Ca2+ swelling absorbance, 30 min. 1.4% of 360,000 active. inhibition, % at 10 µM. AID 602449;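 active = inhibition of 50% or more, scaled per plate between neutral and stimulator controls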
GPR7 antagonist: blocks human GPR7 receptor signaling. 1.1% of 290,000 active. inhibition, % at 4.4 µM. GPR7-expressing cells, fluorescence antagonist assay. P48145; in the data active = inhibition above about 16%, passing the limit was not always enough;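 note: cells stimulated with the agonist NPW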
Target sequence (P48145 whole entry, looked up): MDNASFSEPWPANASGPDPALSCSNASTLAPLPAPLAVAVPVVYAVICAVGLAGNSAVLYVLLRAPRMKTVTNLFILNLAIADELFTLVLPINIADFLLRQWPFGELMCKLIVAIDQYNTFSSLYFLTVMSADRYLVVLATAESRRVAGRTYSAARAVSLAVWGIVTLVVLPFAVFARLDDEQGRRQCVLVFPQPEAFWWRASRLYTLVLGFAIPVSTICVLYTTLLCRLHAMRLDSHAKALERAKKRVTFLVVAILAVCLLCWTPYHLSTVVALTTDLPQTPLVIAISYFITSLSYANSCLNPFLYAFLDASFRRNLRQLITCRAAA
Of the large screens only hits and unclear results are named; the others gave an inactive call. This is a sample that favours compounds with a hit; in the whole collection about 3.8% have one here.

O=C(CN1C(=O)C2C3C=CC(C3)C2C1=O)OCC(=O)c1ccc(Cl)cc1 (stereo not given)	none (no result: OX1R antag-1, OX1R antag-2, CHO parental Ca)
Cc1ccc(C(C2C(=O)CC(C)(C)CC2=O)C2C(=O)CC(C)(C)CC2=O)s1	none
COC(=O)[C@@H]1CCCN1C(=O)CCc1nnc(CCC2CCCCC2)o1	none
Cc1ccc2c(=O)n3c(nc2c1)C(Cc1ccccc1)NC(=O)c1ccc(Cl)cc1-3 (stereo not given)	none (no result: MPTP inh, GPR7 antagonist)
CCc1ccc(OCC(=O)NC(NC(=S)Nc2ccc(C)cc2C)C(Cl)(Cl)Cl)cc1 (stereo not given)	none
O=C(CN(c1ccccc1)S(=O)(=O)c1ccccc1)NCCSCc1ccco1	OX1R antag-2 56.6
O=C1C(Cl)=C(Nc2ccc3cn[nH]c3c2)C(=O)c2ccccc21	OX1R antag-1 59, OX1R antag-2 54, CHO parental Ca 64, GPR7 antagonist 41
Cc1ccccc1C(=O)Nc1ccnn1C1CCN(Cc2cnn(C(C)C)c2)CC1	none
FC(F)(F)c1cccc(NC(=S)N2CCN(c3cccc(C(F)(F)F)c3)CC2)c1	CHO parental Ca 69
CCOC(=O)C1(CC2CCCCO2)CCN(Cc2cc3ccccc3[nH]2)CC1 (stereo not given)	OX1R antag-1 53, CHO parental Ca 36, GPR7 antagonist 96
Cc1ccc(NC(=O)Cn2sc3nc(C)cc(C)c3c2=O)c(Cl)c1	CHO parental Ca 46
O=[N+]([O-])c1cc(C=Nc2ccc3ccccc3c2)ccc1Br	OX1R antag-2 64
COc1ccccc1C(=O)NCCNC(=O)c1ccc(C)nc1	none
COc1ccccc1NC(=O)COC(=O)CN1C(=O)C(=O)c2ccccc21	none
O=C(NCc1ccc(F)cc1)C1CCCN1S(=O)(=O)c1cccc2nsnc12 (stereo not given)	OX1R antag-2 55
Cn1c(=O)oc2cc(S(=O)(=O)N3CCN(c4ccccc4F)CC3)ccc21	none
O=C(c1nc2nc(-c3ccc(Cl)cc3)cc(C(F)(F)F)n2n1)N1CCOCC1	OX1R antag-2 46.2
CCOC(=O)c1cnc(SCc2nc(N)nc(Nc3ccc(C)cc3)n2)nc1N	none
CCN(CC)S(=O)(=O)c1ccc(-c2ccc(S(=O)(=O)N(CC)CC)cc2)cc1	CHO parental Ca 41
CCC1Oc2ccccc2N(CC(=O)NCCc2ccc(OC)c(OC)c2)C1=O (stereo not given)	none
CCOC(=O)c1nc2c(=O)n(C)c(=O)n(C)c2n(C)c1=O	OX1R antag-2 48 (no result: GPR7 antagonist)
COc1cc(/C=N/NC(=O)c2cc3c(ccc4ccccc43)o2)cc(OC)c1O	OX1R antag-2 53
Cc1cc(Cl)ccc1NC(=S)NCCc1ccc(S(N)(=O)=O)cc1	none (no result: GPR7 antagonist)
Cc1cccc(N=Nc2ccc(O)c3ncccc23)c1	OX1R antag-1 48, CHO parental Ca 68
CN(C)c1ccc(NC(=O)/C=C/c2c(Cl)cccc2Cl)cc1	OX1R antag-2 72
N#Cc1nc(-c2ccc(Cl)cc2)oc1NCc1ccco1	CHO parental Ca 44
O=C(COc1ncnc2ccccc12)Nc1cccc([N+](=O)[O-])c1	none
CC(=O)Nc1cccc(NC(=O)c2oc3ccccc3c2C)c1	OX1R antag-2 62 (no result: MPTP inh)
CCCn1c(=NC(=O)c2ccco2)c(C(=O)OCC)cc2c(=O)n3ccccc3nc21	OX1R antag-2 32
COc1ccc(-c2cn[nH]c2-c2ccc(OCc3ccccc3)cc2O)cc1	CHO parental Ca 54
Oc1ccc(Nc2nc3ccccc3nc2Nc2ccc(O)cc2)cc1	CHO parental Ca 35
Cc1cccc(OCCOC(=O)c2ccc(F)c(S(=O)(=O)N3CCOCC3)c2)c1	none (no result: GPR7 antagonist)
FC(F)Oc1ccc(NC(=S)NCc2cccnc2)cc1	none
COc1ccc(-c2cc(C(F)(F)F)n3nc(C(=O)N4CCN(C(=O)c5ccco5)CC4)cc3n2)cc1	none
NCCCC[C@@H](C(=O)NCCCCCCCCCCC(=O)N1CCNCC1)n1cc(CCCC(=O)O)nn1	none (no result: GPR7 antagonist)
Cc1ccc(NC(=O)CN2C(=O)NC3(CCCc4ccccc43)C2=O)c([N+](=O)[O-])c1 (stereo not given)	OX1R antag-2 54
Cc1ccc(-c2nc(C(=O)NCC3CCCO3)cc3c2[nH]c2ccccc23)cc1 (stereo not given)	OX1R antag-2 50
COc1ccc([N+](=O)[O-])c(S(=O)(=O)c2ccc(Cl)cc2)n1	CHO parental Ca 46
COc1ccc(-c2cnc3c(-c4ccc(F)cc4)cnn3c2N)cc1	none
O=C1Nc2ccc(Cl)cc2[C@@](C#CC2CC2)(C(F)(F)F)O1	CHO parental Ca 48 (no result: MPTP inh)
Cc1ccc(NC(=O)CSc2nc3nc(C)c(Br)cc3[nH]2)cc1F	OX1R antag-2 45
N#Cc1ccc(OCC(=O)Nc2ccc(S(=O)(=O)N3CCOCC3)cc2)cc1	none (no result: GPR7 antagonist)
CCOc1ncccc1C(=O)Nc1nnc(C2CC2)s1	OX1R antag-2 74
O=C(Nc1ccccc1)Nc1ccncc1	none
Nc1ncnc2c(C3OC(CO)C(O)C3O)scc12 (stereo not given)	none (no result: OX1R antag-1, OX1R antag-2, CHO parental Ca, GPR7 antagonist)
Oc1ccc(C2=NN(c3ccccc3)C(c3ccc(F)cc3)C2)cc1 (stereo not given)	CHO parental Ca 58
CCOc1ccc(N=Cc2ccc3ccccc3c2)cc1	none
CN(C)c1ccc(C(=O)NCc2ccc3c(c2)OCO3)cc1	none
C/C(=N\NC(=O)C(=O)N/N=C(\C)c1cccc(O)c1)c1cccc(O)c1	OX1R antag-2 58
CC(=O)c1sc2nc(-c3cccs3)cc(C(F)(F)F)c2c1N	OX1R antag-1 42
CCOc1ccc(NC(=O)/C(C#N)=C/c2cn(CC(=O)O)c3ccccc23)cc1	none (no result: OX1R antag-1, OX1R antag-2, CHO parental Ca)
CCOC(=O)C1(C)CCCCCN1C(=O)c1ccccc1F (stereo not given)	none (no result: OX1R antag-1, OX1R antag-2, CHO parental Ca, GPR7 antagonist)
O=C(Cn1cnc2cc([N+](=O)[O-])ccc2c1=O)Nc1ccccc1-c1ccccc1	OX1R antag-2 48
COc1cc(OC)c(C(=O)O/N=C(\N)c2ccc(C)cc2)cc1OC	OX1R antag-2 36
CC(C)c1ccc(N(C(=O)CNC(=O)c2ccco2)C(C(=O)NC2CCCC2)c2cccnc2)cc1 (stereo not given)	none
O=C(CSc1nc2ccc(NC(=O)CSc3nnnn3Cc3ccccc3)cc2s1)Nc1ccccc1	none
Cc1ccc(-c2[nH]nc(N)c2N=Nc2ccccc2C)cc1	CHO parental Ca 56
N/C(=N\OC(=O)C1CC1)c1ccc([N+](=O)[O-])s1	OX1R antag-2 56
O=C(CN1C(=O)CSc2ccc(S(=O)(=O)N3CCOCC3)cc21)NCc1ccc(Cl)cc1	OX1R antag-2 48
O=C(O)c1cccc(Nc2ccc([N+](=O)[O-])c3nonc23)c1	OX1R antag-2 34.0
